Test results taken from ChEMBL document CHEMBL1250463, “N(epsilon)-Modified lysine containing inhibitors for SIRT1 and SIRT2” (Bioorg Med Chem, 2010).

Columns and labels:
[1] = target: T1, NAD-dependent protein deacetylase sirtuin-2 (Homo sapiens) (UniProt Q8IXJ6); assay: Inhibition of GST-SIRT2 at 200 uM after 1 hr by Fluor de Lys fluorescence assay
T1 sequence (whole entry): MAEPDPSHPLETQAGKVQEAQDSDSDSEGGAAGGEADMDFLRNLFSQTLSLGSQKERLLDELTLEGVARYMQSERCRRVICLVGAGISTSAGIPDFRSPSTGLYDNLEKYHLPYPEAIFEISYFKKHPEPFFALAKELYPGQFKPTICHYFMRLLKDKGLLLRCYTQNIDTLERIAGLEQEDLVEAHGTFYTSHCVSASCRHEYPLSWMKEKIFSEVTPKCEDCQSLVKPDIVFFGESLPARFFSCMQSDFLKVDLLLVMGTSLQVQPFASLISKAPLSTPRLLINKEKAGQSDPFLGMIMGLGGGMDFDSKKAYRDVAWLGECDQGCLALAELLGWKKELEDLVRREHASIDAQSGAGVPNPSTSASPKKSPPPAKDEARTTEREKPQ
Summary of the method: (§1)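 Recombinant GST-SIRT2 with Fluor de Lys acetylated SIRT2 peptide substrate at 70% of its Km, plus NAD+, in HDAC assay buffer with 1 mg/ml BSA. Compound or DMSO was preincubated 5 min at rt with buffer, substrate and NAD+. Enzyme was added to start the reaction, run 1 h at 37 °C. Developer with 2 mM nicotinamide followed for 45 min at 37 °C, then fluorescence was read.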

[2] = target: T2, NAD-dependent protein deacetylase sirtuin-1 (Homo sapiens) (UniProt Q96EB6); assay: Inhibition of GST-SIRT1 at 200 uM after 1 hr by Fluor de Lys fluorescence assay
T2 sequence (whole entry): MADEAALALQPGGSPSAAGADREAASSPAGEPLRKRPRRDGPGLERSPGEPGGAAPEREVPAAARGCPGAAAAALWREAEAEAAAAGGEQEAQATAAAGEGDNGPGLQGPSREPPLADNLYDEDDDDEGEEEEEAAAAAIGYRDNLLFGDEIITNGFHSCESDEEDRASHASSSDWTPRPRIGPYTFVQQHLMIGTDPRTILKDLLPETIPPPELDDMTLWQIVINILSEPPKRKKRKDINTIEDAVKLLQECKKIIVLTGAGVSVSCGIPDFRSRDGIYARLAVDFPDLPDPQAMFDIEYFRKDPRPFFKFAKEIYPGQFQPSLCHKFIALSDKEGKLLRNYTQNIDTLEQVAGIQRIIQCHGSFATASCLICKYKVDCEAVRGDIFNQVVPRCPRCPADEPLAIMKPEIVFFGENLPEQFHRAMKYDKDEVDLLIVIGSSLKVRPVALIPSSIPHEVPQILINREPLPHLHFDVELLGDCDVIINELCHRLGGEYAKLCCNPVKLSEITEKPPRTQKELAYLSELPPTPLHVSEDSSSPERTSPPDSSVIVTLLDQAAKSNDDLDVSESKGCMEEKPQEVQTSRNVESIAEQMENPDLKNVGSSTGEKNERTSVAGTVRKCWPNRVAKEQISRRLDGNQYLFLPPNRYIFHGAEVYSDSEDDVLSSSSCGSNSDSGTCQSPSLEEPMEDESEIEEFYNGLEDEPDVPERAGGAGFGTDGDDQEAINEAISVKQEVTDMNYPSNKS
Summary of the method: (§2)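 Recombinant GST-SIRT1 with Fluor de Lys acetylated SIRT1 peptide substrate at 70% of its Km, plus NAD+, in HDAC assay buffer with 1 mg/ml BSA. Buffer, substrate, NAD+ and compound in DMSO (2.5 in 50 total) were preincubated 5 min at rt. Enzyme addition started the reaction, run 1 h at 37 °C. Developer plus 2 mM nicotinamide was then added for 45 min at 37 °C before fluorescence read-out.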

[3] = target: T3, NAD-dependent protein deacetylase sirtuin-1 (Homo sapiens, UniProt Q96EB6); assay: Inhibition of GST-SIRT1 after 1 hr by Fluor de Lys fluorescence assay; summary of the method: as §2
T3 sequence (Q96EB6 whole entry): T2 sequence (whole entry)

[4] = target: T4, NAD-dependent protein deacetylase sirtuin-2 (Homo sapiens, UniProt Q8IXJ6); assay: Inhibition of GST-SIRT2 after 1 hr by Fluor de Lys fluorescence assay; summary of the method: as §1
T4 sequence (Q8IXJ6 whole entry): T1 sequence (whole entry)

SMILES	inhibition [1] [%]	inhibition [2] [%]	IC50 [3] [µM]	IC50 [4] [µM]
COC(=O)[C@H](C)NC(=O)[C@H](CCCCNC(=O)c1ccccc1)NC(=O)[C@H](C)NC(C)=O	14	12	–	–
COC(=O)[C@H](C)NC(=O)[C@H](CCCCNC(=O)Cc1cccnc1)NC(=O)[C@H](C)NC(C)=O	0	10	–	–
COC(=O)[C@H](C)NC(=O)[C@H](CCCCNC(=O)Cc1ccccn1)NC(=O)[C@H](C)NC(C)=O	21	26	–	–
COC(=O)[C@H](C)NC(=O)[C@H](CCCCNS(C)(=O)=O)NC(=O)[C@H](C)NC(C)=O	8	17	–	–
CC(=O)N[C@@H](C)C(=O)N[C@@H](CCCCNC(=S)CC(C)C)C(=O)N[C@@H](C)C(=O)O	99	100	0.7	3.6
COC(=O)[C@H](C)NC(=O)[C@H](CCCCNS(=O)(=O)c1ccc([N+](=O)[O-])cc1)NC(=O)[C@H](C)NC(C)=O	5	0	–	–
CC(=[Se])NCCCC[C@H](NC(=O)OCc1ccccc1)C(=O)Nc1ccccc1	99	98	1.8	2.7
COC(=O)[C@H](C)NC(=O)[C@H](CCCCNS(=O)(=O)c1ccc(C)cc1)NC(=O)[C@H](C)NC(C)=O	0	1	–	–
COC(=O)[C@H](C)NC(=O)[C@H](CCCCNC(=O)c1cccnc1)NC(=O)[C@H](C)NC(C)=O	2	9	–	–
CC(C)(C)OC(=O)NCCCC[C@H](NC(=O)OCc1ccccc1)C(=O)Nc1ccccc1	13	6	–	–
COC(=O)[C@H](C)NC(=O)[C@H](CCCCNS(=O)(=O)C(F)(F)F)NC(=O)[C@H](C)NC(C)=O	4	15	–	–
CC(=O)N[C@@H](C)C(=O)N[C@@H](CCCCNC(=O)/C=C(/C)C(F)(F)F)C(=O)N[C@@H](C)C(=O)O	20	33	–	–
COC(=O)[C@H](C)NC(=O)[C@H](CCCCNC(=O)C1=CCCCC1)NC(=O)[C@H](C)NC(C)=O	54	33	–	129
CP(C)(=S)NCCCC[C@H](NC(=O)OCc1ccccc1)C(=O)Nc1ccccc1	27	10	–	–
CC(=O)N[C@@H](C)C(=O)N[C@@H](CCCCNC(C)=[Se])C(=O)N[C@@H](C)C(=O)O	97	100	0.37	7.2
COC(=O)[C@H](C)NC(=O)[C@H](CCCCNC(=O)OCc1ccccc1)NC(=O)[C@H](C)NC(C)=O	3	11	–	–
COC(=O)[C@H](C)NC(=O)[C@H](CCCCNC(=O)c1ccccn1)NC(=O)[C@H](C)NC(C)=O	0	4	–	–

Second part, the molecule after the results:

inhibition [1] [%]	inhibition [2] [%]	IC50 [3] [µM]	IC50 [4] [µM]	SMILES
95	96	6.1	23	CNC(=O)[C@H](C)NC(=O)[C@H](CCCCNC(=O)C=C(C)C)NC(=O)[C@H](C)NC(C)=O
52	53	223	338	COC(=O)[C@H](C)NC(=O)[C@H](CCCCNC(=O)C(C)(C)C)NC(=O)[C@H](C)NC(C)=O
57	39	268	180	COC(=O)[C@H](C)NC(=O)[C@H](CCCCNC(C)=O)NC(=O)[C@H](C)NC(C)=O
68	66	88	60	CNC(=O)[C@H](C)NC(=O)[C@H](CCCCNC(C)=O)NC(=O)[C@H](C)NC(C)=O
16	48	1770	–	COC(=O)[C@H](C)NC(=O)[C@H](CCCCNC(=O)CBr)NC(=O)[C@H](C)NC(C)=O
8	19	–	–	COC(=O)[C@H](C)NC(=O)[C@H](CCCCNC(=O)CCl)NC(=O)[C@H](C)NC(C)=O
42	62	122	223	CC(=O)NCCCC[C@H](NC(=O)[C@H](C)NC(C)=O)C(=O)N[C@@H](C)C(=O)O
9	20	–	–	C/C=C/C(=O)NCCCC[C@H](NC(=O)[C@H](C)NC(C)=O)C(=O)N[C@@H](C)C(=O)OC
26	36	–	–	CNC(=O)[C@H](C)NC(=O)[C@H](CCCCNC(=O)c1ccc[nH]1)NC(=O)[C@H](C)NC(C)=O
13	24	–	–	COC(=O)[C@H](C)NC(=O)[C@H](CCCCNC(=O)N(C)C)NC(=O)[C@H](C)NC(C)=O
0	8	–	–	COC(=O)NCCCC[C@H](NC(=O)[C@H](C)NC(C)=O)C(=O)N[C@@H](C)C(=O)OC
52	95	11	77	CC(=O)N[C@@H](C)C(=O)N[C@@H](CCCCNC(=O)C=C(C)C)C(=O)N[C@@H](C)C(=O)O
96	100	0.24	9.8	CC(=O)N[C@@H](C)C(=O)N[C@@H](CCCCNC(C)=S)C(=O)N[C@@H](C)C(=O)O
34	39	–	–	CNC(=O)[C@H](C)NC(=O)[C@H](CCCCNC(=O)c1ccc(N(C)C)cc1)NC(=O)[C@H](C)NC(C)=O
77	82	40	66	CNC(=O)[C@H](C)NC(=O)[C@H](CCCCNC(=O)C(C)(C)C)NC(=O)[C@H](C)NC(C)=O
41	23	–	–	CNC(=O)[C@H](C)NC(=O)[C@H](CCCCNC(=O)c1cccn1C)NC(=O)[C@H](C)NC(C)=O
39	39	–	–	C/C=C(\C)C(=O)NCCCC[C@H](NC(=O)[C@H](C)NC(C)=O)C(=O)N[C@@H](C)C(=O)OC
74	78	46	69	COC(=O)[C@H](C)NC(=O)[C@H](CCCCNC(=O)C=C(C)C)NC(=O)[C@H](C)NC(C)=O
76	94	12	30	CC(=O)N[C@@H](C)C(=O)N[C@@H](CCCCNC(=O)CC(C)C)C(=O)N[C@@H](C)C(=O)O
